Laboratory results as given in ChEMBL document CHEMBL4052819 (2017).
In brackets after ≈: the same amount, converted by molar mass. Activity calls are given as the source filed them. The rule behind the calls is not given here. Non-standard residues stand in square brackets, D forms with d. Residues, ends and D or L forms follow the SMILES beside them. Cha = N[C@@H](CC1CCCCC1)C(=O)O; Dab = NCC[C@H](N)C(=O)O

Tests used:
Escherichia coli [1] = test: Antibacterial activity against Escherichia coli ATCC 25922 after 18 to 20 hrs by broth microdilution method; assay type: functional
Method in brief: (§1)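 Broth microdilution in tryptic soy broth: 2-fold dilutions mixed 1:1 with ~1.5 × 10^5 CFU/mL inoculum, final 0.5–32 μg/mL; 37 °C, 18–20 h. MIC taken as lowest concentration giving no visible growth. At least three independent experiments, one replicate each.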

Pseudomonas aeruginosa [2] = test: Antibacterial activity against Pseudomonas aeruginosa ATCC 27853 after 18 to 20 hrs by broth microdilution method; assay type: functional; method in brief: as §1
Enterococcus faecium [3] = test: Antibacterial activity against Enterococcus faecium ATCC 19434 after 18 to 20 hrs by broth microdilution method; assay type: functional; method in brief: as §1
Staphylococcus aureus [4] = test: Antibacterial activity against Staphylococcus aureus ATCC 29213 after 18 to 20 hrs by broth microdilution method; assay type: functional; method in brief: as §1
Staphylococcus aureus [5] = test: Antibacterial activity against methicillin-resistant Staphylococcus aureus ATCC 43300 after 18 to 20 hrs by broth microdilution method; assay type: functional
Method in brief: (§2)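 Broth microdilution in tryptic soy broth: 2-fold dilutions mixed 1:1 with ~1.5 × 10^5 CFU/mL bacterial suspension in TSB, final 0.5–32 μg/mL, 37 °C for 18–20 h. MIC = lowest concentration with no visible growth. At least three independent experiments, one replicate each.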

Acinetobacter baumannii [6] = test: Bactericidal activity against Acinetobacter baumannii ATCC 19606; assay type: functional; conditions: ATCC 19606 = CIP 70.34 = JCM 6841, read-out: MBC99.9
Method in brief: (§3)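 MBC from MIC plates at end point: 50 μL from each well with no visible growth plated on tryptic soy agar and counted. MBC taken as lowest concentration giving ≥99.9% fall in viable count relative to initial inoculum. Three independent experiments, one replicate each.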

Escherichia coli [7] = test: Bactericidal activity against Escherichia coli ATCC 25922; assay type: functional; conditions: read-out: MBC99.9; method in brief: as §3
Enterococcus faecium [8] = test: Bactericidal activity against Enterococcus faecium ATCC 19434; assay type: functional; conditions: read-out: MBC99.9; method in brief: as §3
Staphylococcus aureus [9] = test: Bactericidal activity against methicillin-resistant Staphylococcus aureus ATCC 43300; assay type: functional; conditions: read-out: MBC99.9
Method in brief: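 MBC taken at the end of the MIC test: 50 μL from each well without visible growth plated on tryptic soy agar. MBC = lowest concentration giving ≥99.9% reduction in viable cells relative to the initial inoculum. Three independent experiments, one replicate each.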

Pseudomonas aeruginosa [10] = test: Bactericidal activity against Pseudomonas aeruginosa ATCC 27853 at 32 ug/ml after 2 hrs by time-kill assay relative to control; assay type: functional
Method in brief: (§4)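 Time-kill at 8, 16 and 32 μg/mL; survivors counted on tryptic soy agar at 0, 2, 4, 6 and 24 h. Three independent experiments, one replicate each.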

Pseudomonas aeruginosa [11] = test: Bactericidal activity against Pseudomonas aeruginosa ATCC 27853 at 16 ug/ml after 2 hrs by time-kill assay relative to control; assay type: functional; method in brief: as §4
Pseudomonas aeruginosa [12] = test: Bactericidal activity against Pseudomonas aeruginosa ATCC 27853 at 16 to 32 ug/ml after 24 hrs by time-kill assay; assay type: functional; method in brief: as §4
Pseudomonas aeruginosa [13] = test: Bactericidal activity against Pseudomonas aeruginosa ATCC 27853 at 8 ug/ml after 2 hrs by time-kill assay relative to control; assay type: functional; method in brief: as §4
Staphylococcus aureus [14] = test: Bactericidal activity against Staphylococcus aureus ATCC 29213 at 32 ug/ml after 4 hrs by time-kill assay relative to control; assay type: functional; method in brief: as §4
Escherichia coli [15] = test: Antibacterial activity against Escherichia coli ATCC 25922 after 18 to 20 hrs in presence of 95% serum by broth microdilution method; assay type: functional
Method in brief: (§5)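 Same microdilution with human serum as medium: compound 2-fold diluted in 100% serum, mixed 1:1 with 90% serum holding ~1.5 × 10^5 CFU/mL, giving 95% serum and final 0.5–64 μg/mL. MIC read as no visible growth after incubation as for the broth test.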

Staphylococcus aureus [16] = test: Antibacterial activity against Staphylococcus aureus ATCC 29213 after 18 to 20 hrs in presence of 95% serum by broth microdilution method; assay type: functional; method in brief: as §5
Escherichia coli [17] = test: Antibacterial activity against Escherichia coli ATCC 25922 in presence of 100% serum after 6 hrs by broth microdilution method; assay type: functional; conditions: ATCC 25922, 6 h
Method in brief: (§6)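 Serum stability: compound added to 100% human serum at final 64 μg/mL, held at 37 °C, sampled at 0, 6, 12 and 24 h. […] Residual activity compared with untreated control.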

Escherichia coli [18] = test: Antibacterial activity against Escherichia coli ATCC 25922 in presence of 100% serum after 12 hrs by broth microdilution method; assay type: functional; conditions: ATCC 25922, 12 h; method in brief: as §6
Acinetobacter baumannii [19] = test: Antibacterial activity against carbapenem-resistant Acinetobacter baumannii clinical isolate expressing beta-lactamase OXA-23, 24/40 after 18 to 20 hrs by broth microdilution method; assay type: functional; method in brief: as §2
Escherichia coli [20] = test: Antibacterial activity against carbapenem-resistant Escherichia coli clinical isolate expressing beta-lactamase KPC3, TEM1 after 18 to 20 hrs by broth microdilution method; assay type: functional; method in brief: as §2
Klebsiella pneumoniae [21] = test: Antibacterial activity against carbapenem-resistant Klebsiella pneumoniae clinical isolate expressing beta-lactamase KPC after 18 to 20 hrs by broth microdilution method; assay type: functional; method in brief: as §2
Escherichia coli [22] = test: Antibacterial activity against polymyxin-resistant Escherichia coli UAMS-ECPR1 after 18 to 20 hrs by broth microdilution method; assay type: functional; method in brief: as §2
Escherichia coli [23] = test: Antibacterial activity against polymyxin-resistant Escherichia coli UAMS-ECPR2 after 18 to 20 hrs by broth microdilution method; assay type: functional; method in brief: as §2
Pseudomonas aeruginosa [24] = test: Antibiofilm activity against Pseudomonas aeruginosa ATCC 27853 established catheter-associated biofilm model at 40 times MIC after 72 hrs relative to control; assay type: functional
Pseudomonas aeruginosa [25] = test: Bactericidal activity against Pseudomonas aeruginosa ATCC 27853 at 16 ug/ml after 60 mins in presence of LPS; assay type: functional
Method in brief: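 P. aeruginosa at ~10^6 CFU/mL in TSB with E. coli O111:B4 LPS (final 10, 25, 50 or 100 μg/mL), then compound at final 16 μg/mL. Incubated 37 °C, 200 rpm, 60 min; survivors counted on TSA. Three independent experiments, one replicate each.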

Staphylococcus aureus [26] = test: Induction of cytoplasmic membrane depolarization in Staphylococcus aureus ATCC 29213 at >= 16 ug/ml by DiSC3(5) probe-based fluorescence assay; assay type: functional
Method in brief: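 S. aureus ATCC 29213 grown in TSB at 37 °C with shaking (200 rpm) for ~5 h after 1/100 dilution of an overnight culture. Cells washed twice in 5 mM HEPES (pH 7.2) with 5 mM glucose and resuspended in the same buffer. Loaded with 0.5 μM DiSC3(5) for 15 min at room temperature, then 100 mM KCl added. Compound given at 8–64 μg/mL final. Fluorescence read at ex 622/em 670 nm. Three independent experiments, ANOVA with Tukey HSD.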

Pseudomonas aeruginosa [27] = test: Induction of cytoplasmic membrane damage in Pseudomonas aeruginosa ATCC 27853 assessed as intracellular potassium ion release at 32 to 64 ug/ml by PBFI probe-based fluorescence assay; assay type: functional, cell-based
Method in brief: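 Mid-log cells washed and suspended in 5 mM HEPES pH 7.2 + 5 mM glucose. PBFI K+ probe added at final 2 μM, then compound at final 8–64 μg/mL; fluorescence read at ex 346/em 505 nm. Three independent experiments; change in fluorescence analysed by ANOVA with Tukey HSD.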

Klebsiella pneumoniae [28] = test: Antibacterial activity against polymyxin-resistant Klebsiella pneumoniae AR 0109 after 18 to 20 hrs by broth microdilution method

CC(C)C[C@H](NC(=O)[C@@H](Cc1ccccc1)NC(=O)[C@H](CCN)NC(=O)[C@H](Cc1ccccc1)NC(=O)[C@H](CCN)NC(=O)[C@@H](N)CC1CCCCC1)C(=O)N[C@@H](CCN)C(=O)N[C@H](CC(C)C)C(=O)N[C@@H](Cc1ccccc1)C(=O)N[C@@H](CO)C(N)=O (H-[Cha][Dab]F[Dab][dF]L[Dab][dL]FS-NH2)
MIC (Escherichia coli [1]): 0.5 to 1 µg/mL (≈ 0.408 to 0.816 µM) | MIC (Pseudomonas aeruginosa [2]): 0.5 to 1 µg/mL (≈ 0.408 to 0.816 µM) | MIC (Enterococcus faecium [3]): 8 µg/mL (≈ 6.53 µM) | MIC (Staphylococcus aureus [4]): 2 to 4 µg/mL (≈ 1.63 to 3.26 µM) | MIC (Staphylococcus aureus [5]): 4 µg/mL (≈ 3.26 µM) | MBC (Acinetobacter baumannii [6]): 4 to 8 µg/mL (≈ 3.26 to 6.53 µM) | MBC (Escherichia coli [7]): 8 to 16 µg/mL (≈ 6.53 to 13.1 µM) | MBC (Enterococcus faecium [8]): 16 µg/mL (≈ 13.1 µM) | MBC (Staphylococcus aureus [9]): 8 µg/mL (≈ 6.53 µM) | Activity (Pseudomonas aeruginosa [10]): 5.1 deltalog10CFU/ml | Activity (Pseudomonas aeruginosa [11]): 3.7 deltalog10CFU/ml | Activity (Pseudomonas aeruginosa [12]): Active | Activity (Pseudomonas aeruginosa [13]): 2.2 deltalog10CFU/ml | Activity (Staphylococcus aureus [14]): 5.4 deltalog10CFU/ml | MIC (Escherichia coli [15]): 8 µg/mL | MIC (Staphylococcus aureus [16]): 32 µg/mL | MIC (Escherichia coli [17]): 4 to 8 µg/mL | MIC (Escherichia coli [18]): 4 to 8 µg/mL | MIC (Acinetobacter baumannii [19]): 0.5 µg/mL (≈ 0.408 µM) | MIC (Escherichia coli [20]): 0.5 to 1 µg/mL (≈ 0.408 to 0.816 µM) | MIC (Klebsiella pneumoniae [21]): 1 to 2 µg/mL (≈ 0.816 to 1.63 µM) | MIC (Escherichia coli [22]): < 0.5 µg/mL | MIC (Escherichia coli [23]): < 0.5 µg/mL | Activity (Pseudomonas aeruginosa [24]): 2.6 deltalog10CFU/ml | Activity (Pseudomonas aeruginosa [25]): inactive | Activity (Staphylococcus aureus [26]): Active | Activity (Pseudomonas aeruginosa [27]): Active | MIC (Klebsiella pneumoniae [28]): 4 to 8 µg/mL (≈ 3.26 to 6.53 µM)
